Assay results published in ChEMBL document CHEMBL4371052, “Diarylcarbonates are a new class of deubiquitinating enzyme inhibitor” (Bioorg Med Chem Lett, 2019).
The source made the active and inactive calls. The calls are words filed in the database; no cut-off is given here.

Assays:
[1] = molecular target: Ubiquitin carboxyl-terminal hydrolase 9X (Homo sapiens) (UniProt Q93008); test: Inhibition of USP9x in HEK293T cell lysates at 25 uM using HA-tagged vinyl-sulfone as substrate preincubated for 19 to 60 mins followed by substrate addition and measured after 19 to 25 mins by Western blot analysis; format: subcellular; details: Lysate
[2] = molecular target: T1, Ubiquitin carboxyl-terminal hydrolase 19 (Homo sapiens) (UniProt O94966); test: Inhibition of USP19 in HEK293T cell lysates at 25 uM using HA-tagged vinyl-sulfone as substrate preincubated for 19 to 60 mins followed by substrate addition and measured after 19 to 25 mins by Western blot analysis; format: subcellular; details: Lysate
T1 sequence (whole entry): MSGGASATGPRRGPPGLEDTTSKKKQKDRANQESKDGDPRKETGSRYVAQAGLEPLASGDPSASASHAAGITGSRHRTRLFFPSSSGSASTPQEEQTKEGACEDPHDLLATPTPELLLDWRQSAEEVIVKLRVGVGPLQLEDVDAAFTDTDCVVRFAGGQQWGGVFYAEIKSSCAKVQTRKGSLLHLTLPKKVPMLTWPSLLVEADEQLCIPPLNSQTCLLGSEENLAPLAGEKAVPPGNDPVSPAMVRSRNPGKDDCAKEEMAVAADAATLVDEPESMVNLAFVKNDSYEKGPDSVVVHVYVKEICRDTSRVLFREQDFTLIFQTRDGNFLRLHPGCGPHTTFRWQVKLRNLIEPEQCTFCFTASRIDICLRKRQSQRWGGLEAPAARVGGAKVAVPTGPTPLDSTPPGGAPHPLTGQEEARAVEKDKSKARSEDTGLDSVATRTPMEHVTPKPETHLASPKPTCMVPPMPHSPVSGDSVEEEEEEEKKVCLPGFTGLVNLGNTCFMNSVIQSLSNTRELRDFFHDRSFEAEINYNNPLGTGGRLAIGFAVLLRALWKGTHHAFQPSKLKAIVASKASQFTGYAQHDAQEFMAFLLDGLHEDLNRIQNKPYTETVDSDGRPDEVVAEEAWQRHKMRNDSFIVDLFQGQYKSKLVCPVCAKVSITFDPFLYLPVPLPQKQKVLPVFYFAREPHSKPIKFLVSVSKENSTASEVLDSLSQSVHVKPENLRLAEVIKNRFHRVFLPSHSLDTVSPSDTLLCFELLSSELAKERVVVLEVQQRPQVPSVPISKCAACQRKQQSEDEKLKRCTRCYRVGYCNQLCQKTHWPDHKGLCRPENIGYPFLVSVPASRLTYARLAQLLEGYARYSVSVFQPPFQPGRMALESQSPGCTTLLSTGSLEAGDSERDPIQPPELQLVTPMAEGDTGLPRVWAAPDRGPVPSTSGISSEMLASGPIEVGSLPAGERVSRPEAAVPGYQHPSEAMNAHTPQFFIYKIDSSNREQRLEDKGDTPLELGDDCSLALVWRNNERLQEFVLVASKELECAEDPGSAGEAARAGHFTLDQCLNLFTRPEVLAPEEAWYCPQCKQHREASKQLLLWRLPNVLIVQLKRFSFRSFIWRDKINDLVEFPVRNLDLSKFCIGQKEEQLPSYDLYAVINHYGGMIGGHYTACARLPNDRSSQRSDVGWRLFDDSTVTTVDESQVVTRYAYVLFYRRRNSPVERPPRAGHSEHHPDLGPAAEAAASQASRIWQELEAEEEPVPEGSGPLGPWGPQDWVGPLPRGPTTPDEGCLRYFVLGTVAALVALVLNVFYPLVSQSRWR

[3] = molecular target: Ubiquitin carboxyl-terminal hydrolase 28 (Homo sapiens) (UniProt Q96RU2); test: Inhibition of USP28 in HEK293T cell lysates at 25 uM using HA-tagged vinyl-sulfone as substrate preincubated for 19 to 60 mins followed by substrate addition and measured after 19 to 25 mins by Western blot analysis; format: subcellular; details: Lysate
[4] = molecular target: Ubiquitin carboxyl-terminal hydrolase isozyme L1 (Homo sapiens) (UniProt P09936); test: Inhibition of UCHL1 in HEK293T cell lysates at 25 uM using HA-tagged vinyl-sulfone as substrate measured after 2 to 30 mins by Western blot analysis; format: subcellular; details: Lysate
Procedure, shortened: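 HEK 293T lysate (1.5 mg/ml) given compound (25 μM) or DMSO at the same time as HA-Ub-VS (1.5 μM). Aliquots withdrawn over time were run on SDS-PAGE and immunoblotted for HA.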

[5] = molecular target: Chymotrypsin (Homo sapiens, UniProt Q99895+P17538+P40313+Q6GPI1); test: (§1) Substrate activity at chymotrypsin (unknown origin) by Michaelis-Menten plot analysis; format: ADME, protein assay
Procedure, shortened: (§2)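 Diarylcarbonate hydrolysis by chymotrypsin or trypsin measured across substrate concentrations; velocity versus substrate concentration fit for Km and kcat.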

[6] = molecular target: chymotrypsin (Homo sapiens, UniProt P17538+P40313+Q6GPI1+Q99895); test: as §1; format: ADME, protein assay; details: chymotrypsin (isolated enzyme, unknown origin); procedure, shortened: as §2

Chain of Ubiquitin carboxyl-terminal hydrolase 9X (Homo sapiens) (Q93008 whole entry): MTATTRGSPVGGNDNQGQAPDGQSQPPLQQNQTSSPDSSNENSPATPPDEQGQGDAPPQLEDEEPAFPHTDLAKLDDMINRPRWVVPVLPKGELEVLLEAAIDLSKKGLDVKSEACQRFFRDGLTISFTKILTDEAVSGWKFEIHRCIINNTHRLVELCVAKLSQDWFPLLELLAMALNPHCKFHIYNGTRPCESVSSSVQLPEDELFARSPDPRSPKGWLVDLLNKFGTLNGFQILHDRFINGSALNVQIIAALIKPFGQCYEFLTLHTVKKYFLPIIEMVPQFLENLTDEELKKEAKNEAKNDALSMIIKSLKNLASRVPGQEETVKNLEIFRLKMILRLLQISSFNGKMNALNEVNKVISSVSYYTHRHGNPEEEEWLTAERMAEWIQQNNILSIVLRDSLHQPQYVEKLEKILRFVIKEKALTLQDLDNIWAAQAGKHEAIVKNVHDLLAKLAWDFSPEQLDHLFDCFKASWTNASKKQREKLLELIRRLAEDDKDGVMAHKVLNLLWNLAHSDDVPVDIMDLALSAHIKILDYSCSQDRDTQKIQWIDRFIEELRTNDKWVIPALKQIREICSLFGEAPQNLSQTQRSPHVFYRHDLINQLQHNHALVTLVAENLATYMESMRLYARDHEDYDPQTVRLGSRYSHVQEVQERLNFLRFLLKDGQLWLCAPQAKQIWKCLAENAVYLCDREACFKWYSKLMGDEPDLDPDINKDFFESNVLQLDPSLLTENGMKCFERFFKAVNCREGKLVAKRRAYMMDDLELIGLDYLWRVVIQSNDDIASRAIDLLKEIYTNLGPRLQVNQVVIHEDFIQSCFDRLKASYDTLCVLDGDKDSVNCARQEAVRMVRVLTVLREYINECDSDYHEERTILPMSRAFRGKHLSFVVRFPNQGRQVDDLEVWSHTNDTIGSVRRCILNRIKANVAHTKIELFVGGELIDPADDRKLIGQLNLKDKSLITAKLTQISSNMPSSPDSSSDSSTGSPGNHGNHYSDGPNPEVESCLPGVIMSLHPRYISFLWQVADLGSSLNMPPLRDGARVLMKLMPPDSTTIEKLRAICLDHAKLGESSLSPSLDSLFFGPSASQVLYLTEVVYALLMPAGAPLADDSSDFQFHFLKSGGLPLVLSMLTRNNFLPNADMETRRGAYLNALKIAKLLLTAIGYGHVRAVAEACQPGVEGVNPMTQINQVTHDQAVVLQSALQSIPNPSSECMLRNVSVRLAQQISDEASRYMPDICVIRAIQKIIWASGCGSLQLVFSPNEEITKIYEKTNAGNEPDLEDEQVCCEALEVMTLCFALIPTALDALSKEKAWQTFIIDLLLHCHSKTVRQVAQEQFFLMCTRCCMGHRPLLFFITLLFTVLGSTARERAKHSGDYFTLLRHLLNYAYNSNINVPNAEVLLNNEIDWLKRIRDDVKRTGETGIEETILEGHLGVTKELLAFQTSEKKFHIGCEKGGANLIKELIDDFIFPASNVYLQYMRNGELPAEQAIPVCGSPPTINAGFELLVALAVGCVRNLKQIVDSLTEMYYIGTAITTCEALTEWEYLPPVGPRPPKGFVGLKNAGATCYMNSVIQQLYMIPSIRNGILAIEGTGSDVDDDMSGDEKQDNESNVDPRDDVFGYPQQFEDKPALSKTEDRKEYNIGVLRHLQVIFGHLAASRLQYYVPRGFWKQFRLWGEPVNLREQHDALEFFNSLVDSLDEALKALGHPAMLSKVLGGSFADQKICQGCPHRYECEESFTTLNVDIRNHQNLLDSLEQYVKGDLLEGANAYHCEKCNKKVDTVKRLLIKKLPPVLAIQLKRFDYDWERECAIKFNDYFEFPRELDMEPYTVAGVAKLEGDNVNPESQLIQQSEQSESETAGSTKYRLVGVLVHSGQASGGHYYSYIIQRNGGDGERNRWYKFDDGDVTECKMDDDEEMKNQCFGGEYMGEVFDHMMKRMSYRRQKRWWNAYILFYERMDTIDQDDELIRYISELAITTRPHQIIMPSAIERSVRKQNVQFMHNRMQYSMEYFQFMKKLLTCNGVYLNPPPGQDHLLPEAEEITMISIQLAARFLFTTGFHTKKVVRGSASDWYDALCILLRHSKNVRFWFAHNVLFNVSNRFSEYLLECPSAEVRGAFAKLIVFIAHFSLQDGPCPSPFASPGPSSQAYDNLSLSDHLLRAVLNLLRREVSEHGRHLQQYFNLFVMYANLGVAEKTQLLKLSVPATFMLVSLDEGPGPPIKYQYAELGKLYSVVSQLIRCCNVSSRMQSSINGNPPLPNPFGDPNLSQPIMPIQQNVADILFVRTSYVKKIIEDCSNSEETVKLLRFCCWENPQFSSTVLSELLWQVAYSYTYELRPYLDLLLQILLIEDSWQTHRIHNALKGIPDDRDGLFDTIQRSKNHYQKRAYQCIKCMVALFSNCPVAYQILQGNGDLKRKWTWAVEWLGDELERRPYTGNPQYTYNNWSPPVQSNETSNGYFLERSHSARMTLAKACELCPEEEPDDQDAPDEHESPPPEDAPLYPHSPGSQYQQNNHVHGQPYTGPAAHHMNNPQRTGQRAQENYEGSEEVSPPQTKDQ
Chain of Ubiquitin carboxyl-terminal hydrolase 28 (Homo sapiens) (Q96RU2 whole entry): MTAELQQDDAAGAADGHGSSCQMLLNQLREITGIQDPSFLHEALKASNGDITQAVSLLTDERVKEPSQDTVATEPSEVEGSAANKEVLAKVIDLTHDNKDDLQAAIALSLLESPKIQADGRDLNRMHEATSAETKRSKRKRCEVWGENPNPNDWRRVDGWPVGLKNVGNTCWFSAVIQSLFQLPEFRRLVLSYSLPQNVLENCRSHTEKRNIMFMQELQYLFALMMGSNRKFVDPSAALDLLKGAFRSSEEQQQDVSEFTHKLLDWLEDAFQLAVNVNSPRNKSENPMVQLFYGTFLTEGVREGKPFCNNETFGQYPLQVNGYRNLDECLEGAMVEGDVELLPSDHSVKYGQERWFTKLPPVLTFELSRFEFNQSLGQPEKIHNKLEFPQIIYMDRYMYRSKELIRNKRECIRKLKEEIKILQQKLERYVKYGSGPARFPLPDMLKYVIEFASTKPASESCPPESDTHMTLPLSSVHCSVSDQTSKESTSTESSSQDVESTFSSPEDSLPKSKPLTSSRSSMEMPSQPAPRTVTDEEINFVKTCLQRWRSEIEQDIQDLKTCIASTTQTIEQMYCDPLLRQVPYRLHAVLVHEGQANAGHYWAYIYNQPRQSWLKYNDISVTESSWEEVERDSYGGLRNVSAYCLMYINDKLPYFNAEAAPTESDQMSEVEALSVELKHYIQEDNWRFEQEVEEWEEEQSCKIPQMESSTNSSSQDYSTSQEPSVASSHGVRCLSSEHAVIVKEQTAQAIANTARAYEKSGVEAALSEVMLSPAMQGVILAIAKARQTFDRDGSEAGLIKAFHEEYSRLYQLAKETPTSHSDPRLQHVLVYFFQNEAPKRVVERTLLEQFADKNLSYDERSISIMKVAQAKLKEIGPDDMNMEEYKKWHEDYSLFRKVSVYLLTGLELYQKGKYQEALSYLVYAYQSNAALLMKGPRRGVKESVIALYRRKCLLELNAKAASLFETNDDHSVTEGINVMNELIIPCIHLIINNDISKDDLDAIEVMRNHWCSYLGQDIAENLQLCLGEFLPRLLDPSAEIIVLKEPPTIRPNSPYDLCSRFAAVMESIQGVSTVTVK
Chain of Ubiquitin carboxyl-terminal hydrolase isozyme L1 (Homo sapiens) (P09936 whole entry, looked up): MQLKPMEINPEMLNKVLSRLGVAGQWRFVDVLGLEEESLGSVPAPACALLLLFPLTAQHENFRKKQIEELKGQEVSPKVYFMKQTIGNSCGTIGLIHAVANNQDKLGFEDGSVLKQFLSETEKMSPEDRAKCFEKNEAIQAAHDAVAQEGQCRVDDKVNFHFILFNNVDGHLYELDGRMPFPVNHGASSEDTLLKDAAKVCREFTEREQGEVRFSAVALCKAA

NCc1ccc(OC(=O)Oc2ccc3ccccc3c2)cc1
inhibition [1]: Active | inhibition [2]: Active | inhibition [3]: Active | inhibition [4]: inactive | Kcat [5]: 0.03 s⁻¹ | Km [6]: 1 µM
